Reference: ChEMBL document CHEMBL3627705 (Bioorg Med Chem Lett, 2015)

Experiments:
[1] = target: T1, Corticotropin-releasing factor receptor 1 (Homo sapiens, UniProt P34998); assay: Displacement of [125I]-Tyr0-sauvagine from human CRF1 receptor expressed in HEK293T cells after 2 hrs by scintillation counting; format: cell-based, HEK-293T
T1 sequence (P34998 whole entry): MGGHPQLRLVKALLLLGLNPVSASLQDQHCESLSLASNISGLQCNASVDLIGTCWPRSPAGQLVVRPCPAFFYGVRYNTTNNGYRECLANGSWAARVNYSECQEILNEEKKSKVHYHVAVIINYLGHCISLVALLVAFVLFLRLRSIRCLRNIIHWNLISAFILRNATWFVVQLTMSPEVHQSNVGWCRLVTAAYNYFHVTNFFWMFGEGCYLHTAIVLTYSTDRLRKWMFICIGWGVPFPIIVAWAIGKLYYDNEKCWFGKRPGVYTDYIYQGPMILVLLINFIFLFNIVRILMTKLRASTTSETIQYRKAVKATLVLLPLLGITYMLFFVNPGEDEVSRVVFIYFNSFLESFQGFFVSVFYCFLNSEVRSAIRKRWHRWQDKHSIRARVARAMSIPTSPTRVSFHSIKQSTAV

[2] = target: T2, Corticotropin-releasing factor receptor 2 (Homo sapiens) (UniProt Q13324); assay: Displacement of [125I]-antisauvagine-30 from human CRF2 receptor expressed in HEK293T cells at 1 uM after 2 hrs by scintillation counting; format: cell-based; conditions: HEK-293T
T2 sequence (whole entry): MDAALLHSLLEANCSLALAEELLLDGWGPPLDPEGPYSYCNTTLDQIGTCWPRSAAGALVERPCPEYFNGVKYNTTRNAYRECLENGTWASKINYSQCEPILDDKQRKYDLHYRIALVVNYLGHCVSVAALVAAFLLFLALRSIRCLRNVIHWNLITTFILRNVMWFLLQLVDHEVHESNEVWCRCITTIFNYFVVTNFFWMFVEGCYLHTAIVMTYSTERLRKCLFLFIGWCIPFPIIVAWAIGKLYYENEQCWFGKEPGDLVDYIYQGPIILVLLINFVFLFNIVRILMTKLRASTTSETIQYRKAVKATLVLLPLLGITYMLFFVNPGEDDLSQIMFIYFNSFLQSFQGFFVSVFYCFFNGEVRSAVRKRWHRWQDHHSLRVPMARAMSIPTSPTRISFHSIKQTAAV
Method in brief: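 Competition binding at 23 °C on HEK293T cells transfected with human CRF2 receptor. Each ligand tested at 1 μM against the radiotracer [125I]antisauvagine-30. Read-out is mean % displacement of specific radiotracer binding, n = 2.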

[3] = Lipophilicity, logP of the compound at pH 7.4; format: physicochemical; conditions: buffer
Method in brief: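 Octanol/aqueous buffer shake-flask partition at pH 7.4, done on the 18F-labelled radioligands; mean ± SD of n = 4.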

[4] = test system: Brain; assay: Drug uptake in cynomolgus monkey brain assessed as whole-brain time-activity curve by MicroPET imaging analysis; format: ADME, tissue-based, Macaca fascicularis; conditions: in vivo

SMILES | Ki [1] | inhibition [2] | other results
CCCCN(CC)c1cc(C)nc2c1NC(=O)CN2c1ccc(C(C)C)cc1Br | 2.4 nM | 0.7% | –
Cc1cc(N(C)C)c2c(n1)N(c1ccc(C(C)C)cc1Br)CC(=O)N2CCCC[17F] | – | – | logD [3]: 2.19
CCCCN(CC)c1cc(C)nc2c1NC(=O)CN2c1ccc(Br)cc1Cl | 2.7 nM | – | –
CCCCN(CC)c1cc(C)nc2c1NC(=O)CN2c1ccc(Br)cc1C | 4.4 nM | 5.9% | –
CCN(C)c1cc(C)nc2c1N(CCCCF)C(=O)CN2c1ccc(C(C)C)cc1Br | 13.9 nM | – | –
CCCCN(CC)c1cc(C)nc2c1NC(=O)CN2c1ccc(Cl)cc1Cl | 3.4 nM | 0.9% | –
CCCCN(CC)c1cc(C)nc2c1N(C)C(=O)CN2c1ccc(Br)cc1Br | 2.4 nM | – | –
Cc1cc(N(C)C)c2c(n1)N(c1ccc(C(C)C)cc1Br)CC(=O)N2 | 180 nM | – | –
Cc1cc(N(C)C)c2c(n1)N(c1ccc(C(C)C)cc1Br)CC(=O)N2CCF | 59 nM | – | –
CCCCN(CC)c1cc(C)nc2c1NC(=O)CN2c1ccc(I)cc1C | 3.4 nM | – | –
CCCCN(CC)c1cc(C)nc2c1NC(=O)CN2c1ccc(Br)cc1CC | 2.5 nM | 2.1% | –
Cc1cc(N(C)C)c2c(n1)N(c1ccc(C(C)C)cc1Br)CC(=O)N2C/C=C/CF | 14.2 nM | – | –
CCCCN(CC)c1cc(C)nc2c1NC(=O)CN2c1ccc(C)cc1C | 3.9 nM | 6.8% | –
CCCCN(CC)c1cc(C)nc2c1NC(=O)CN2c1ccc(OC)cc1C | 4 nM | -2.3% | –
CCN(CC)c1cc(C)nc2c1N(CCF)C(=O)CN2c1ccc(C(C)C)cc1Br | 7.3 nM | – | –
CCCCN(CC)c1cc(C)nc2c1NC(=O)CN2c1ccc(Cl)cc1C | 5.4 nM | – | –
Cc1cc(N(C)C)c2c(n1)N(c1ccc(C(C)C)cc1Br)CC(=O)N2CCCCF | 21.6 nM | – | –
CCN(C)c1cc(C)nc2c1NC(=O)CN2c1ccc(C(C)C)cc1Br | 16.4 nM | – | –
CCN(C)c1cc(C)nc2c1N(CCCC[17F])C(=O)CN2c1ccc(C(C)C)cc1Br | – | – | logD [3]: 2.22; SUV [4]: <= 1
CC[C@H](C)[C@H](NC(=O)[C@@H](NC(=O)[C@H](CC(=O)O)NC(=O)[C@H](CC(C)C)NC(=O)[C@H](CC(C)C)NC(=O)[C@H](CC(C)C)NC(=O)[C@H](CCCN=C(N)N)NC(=O)[C@H](CC(N)=O)NC(=O)[C@H](CC(N)=O)NC(=O)[C@H](C)NC(=O)[C@H](C)NC(=O)[C@H](CCC(N)=O)NC(=O)[C@H](CCC(N)=O)NC(=O)[C@H](CCCCN)NC(=O)[C@H](CCC(=O)O)NC(=O)[C@H](CCCCN)NC(=O)[C@H](CCC(=O)O)NC(=O)[C@H](CCC(N)=O)NC(=O)[C@H](CCCCN)NC(=O)[C@H](CCC(=O)O)NC(=O)[C@@H](NC(=O)[C@H](CCC(=O)O)NC(=O)[C@@H](NC(=O)[C@H](CCSC)NC(=O)[C@H](CCCCN)NC(=O)[C@H](CCCN=C(N)N)NC(=O)[C@H](CC(C)C)NC(=O)[C@H](CC(C)C)NC(=O)[C@H](CCC(=O)O)NC(=O)[C@H](CC(C)C)NC(=O)[C@H](CO)NC(=O)[C@H](CC(C)C)NC(=O)[C@H](CC(=O)O)NC(=O)[C@@H](NC(=O)[C@H](CO)NC(=O)[C@@H](NC(=O)[C@@H]1CCCN1C(=O)[C@@H]1CCCN1C(=O)CNC(=O)[C@@H]1CCC(=O)N1)[C@@H](C)CC)[C@@H](C)CC)[C@@H](C)CC)[C@@H](C)CC)[C@@H](C)O)C(=O)O | – | 100% | –
CCCCN(CC)c1cc(C)nc2c1NC(=O)CN2c1ccc(C)cc1Cl | 4.4 nM | – | –
CCCCN(CC)c1cc(C)nc2c1NC(=O)CN2c1ccc(C(C)(C)C)cc1Br | 4.2 nM | -3.8% | –
CCCCN(CC)c1cc(C)nc2c1NC(=O)CN2c1ccc(C)cc1Br | 4.4 nM | 5.5% | –
CCCCN(CC)c1cc(C)nc2c1NC(=O)CN2c1ccc(Br)cc1Br | 1.3 nM | 9.4% | –
CCCCN(CC)c1cc(C)nc2c1NC(=O)CN2c1ccc(Cl)cc1Br | 2.5 nM | – | –
CCCN(CCC)c1cc(C)nc2c(-c3cnc(N(C)C)cc3C)c(C)nn12 | – | 23.8% | –
CCCN(CCC)c1cc(C)nc2c1NC(=O)CN2c1ccc(C(C)C)cc1Br | 3.1 nM | – | –
